Apaf1 inhib: blocks human Apaf-1 apoptosome activity. reconstituted apoptosome caspase-3 activity, DEVD-Rh110 fluorescence. inhibition, % at 20 µM. hit rate 0.71% among 330,000. AID 489030; active means inhibition of at least 40% at 20 µM;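 further: plate controls were DMSO wells for no effect and DEVD-CHO caspase inhibitor wells for full effect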
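System: reconstituted apoptosome with Apaf-1, cytochrome c, caspase-9, procaspase-3, dATP; Signal: Rh110 fluorescence intensity; Schedule: 30 min compound preincubation, 50 min activation, room temperature; Reagent: cytochrome c trigger plus (Z-DEVD)2-Rh110 caspase-3 substrate.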
FID counter: counter-screen for HCV NS3 helicase inhibitors: DNA intercalator displacement; AID 1845; hit rate 0.17% among 290,000; inhibition, % at 7.9 µM; DNA fluorescent intercalator displacement, fluorescence; in the data active means inhibition above about 37%;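 further: 0% = vehicle and 100% = reference compound; higher means more ethidium bromide displaced from hairpin DNA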
RAD54 inh: blocks human RAD54 Holliday junction branch migration; Q92698; FAM/BHQ fluorescence; inhibition, % at 10.4 µM; hit rate 0.14% among 360,000; AID 602329;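 active means mean normalized replicate activity at least 40 and at least half of replicates scoring 40 or more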;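 further: 0% = median of neutral control wells and 100% = median of positive control wells; inhibitors cause a drop in the FAM fluorescence signal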
Target sequence (Q92698 whole entry, looked up): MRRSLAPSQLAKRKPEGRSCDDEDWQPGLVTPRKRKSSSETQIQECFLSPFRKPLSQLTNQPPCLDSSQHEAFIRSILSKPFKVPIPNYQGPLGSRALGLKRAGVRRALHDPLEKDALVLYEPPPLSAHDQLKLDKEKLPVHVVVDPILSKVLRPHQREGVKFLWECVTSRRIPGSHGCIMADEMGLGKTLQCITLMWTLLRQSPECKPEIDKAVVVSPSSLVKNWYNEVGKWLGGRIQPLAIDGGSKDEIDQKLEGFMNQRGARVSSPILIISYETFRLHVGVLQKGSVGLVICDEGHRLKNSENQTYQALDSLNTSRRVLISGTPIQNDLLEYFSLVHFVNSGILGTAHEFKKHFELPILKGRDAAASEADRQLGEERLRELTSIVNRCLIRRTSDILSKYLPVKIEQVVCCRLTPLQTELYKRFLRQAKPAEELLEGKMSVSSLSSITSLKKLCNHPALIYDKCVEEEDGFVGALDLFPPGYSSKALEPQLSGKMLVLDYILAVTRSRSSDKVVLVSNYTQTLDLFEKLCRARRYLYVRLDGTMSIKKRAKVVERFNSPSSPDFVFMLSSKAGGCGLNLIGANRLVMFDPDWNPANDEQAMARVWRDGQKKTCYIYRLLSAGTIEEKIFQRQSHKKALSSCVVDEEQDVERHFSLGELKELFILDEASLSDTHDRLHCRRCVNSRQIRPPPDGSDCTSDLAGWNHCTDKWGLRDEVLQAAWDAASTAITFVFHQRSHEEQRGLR
UBC13 polyUb: human UBC13 polyubiquitination inhibition; UBC13 polyubiquitin chain formation, TR-FRET; inhibition, % at 20 µM; hit rate 0.47% among 330,000; AID 485273; in the data active means inhibition above about 45%, passing the limit was not always enough
RAD52 inh: blocks human RAD52 DNA annealing | inhibition, % at 18.7 µM | recombinant RAD52 DNA annealing, FRET fluorescence | hit rate 0.46% among 360,000 | P43351;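 active means every replicate showing at least 50% inhibition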
Neddyl block: cullin neddylation inhibition; TR-FRET cullin neddylation, biochemical; hit rate 0.58% among 360,000; P61081+Q13564; AID 651699; calls only at 25 µM; in the data active means inhibition above about 36%
Rad54 DNA ctr: DNA binding artifact in Rad54 counter-screen | shares compounds with RAD54 inh | Acridine orange-DNA displacement, fluorescence polarization, 20 min | hit rate 8% among 460 | AC50, µM (titrated, usually from 35 µM), for inactives: at the top dose activity change, negative = DNA binding | AID 651673;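 active means signal drop giving an AC50 within twice the top valid tested concentration of each sample, actives reach about 35 µM in these data; inactive means activity opposite to expected, plus the rest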;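 further: polarization loss reports compound binding to salmon sperm DNA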
RAD52 DNA ctr: counter-screen for RAD52 inhibitors: DNA binding compounds | shares compounds with RAD52 inh | Salmon sperm DNA/acridine orange FP displacement | AC50, µM | hit rate 8% among 1,000;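 active means fitted half-maximal concentration for signal loss at or below twice the highest dose tested, in every separate run, actives reach about 64 µM in these data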
Starred values were filed as active, the others as inactive; i = inactive; ? = inconclusive; · = not tested or not shown. Sampled rows, rich in hits. Any-hit rate of the full collection: about 1.6%.

SMILES	Apaf1 inhib	FID counter	RAD54 inh	UBC13 polyUb	RAD52 inh	Neddyl block	Rad54 DNA ctr	RAD52 DNA ctr
CO[C@H]1CN(C)C(=O)c2cc(NC(C)=O)ccc2OC[C@H](C)N(C(=O)Cc2cccnc2)C[C@@H]1C	·	·	13	·	1	·	·	·
COc1ccc2c3c([nH]c2c1)[C@H](CO)N(Cc1ccc2c(c1)OCO2)CC31CCN(C(=O)Nc2c(C)noc2C)CC1	·	·	·	·	-13	·	·	·
CCCN(CCC)CCCNC(=S)Nc1ccc2nc(N3CCCC3)cc(C)c2c1	-3	43*	99*	9	92*	i	-1%	i
Oc1cccc(Nc2c3ccccc3nc3ccccc23)c1	5	42*	57*	-63	82*	i	30µM*	?
C[C@@H]1CN([C@H](C)CO)C(=O)c2cc(/C=C/c3ccccc3)cnc2O[C@@H]1CN(C)C(=O)C1CC1	·	·	·	·	1	·	·	·
O=C(O)C1=C[C@H](c2ccc3c(c2)Cc2ccccc2-3)C[C@H](OCCCCO)O1	·	·	10	·	-20	·	·	·
NC(=O)CN1CCN(CCN2C(=O)c3cccc4cccc(c34)C2=O)CC1	-6	17	58*	-8	47	i	-2%	i
CCN(CC)CCCN(C(=O)c1ccco1)c1nc(-c2ccc(Cl)cc2)cs1	26	27	59*	16	79*	i	6%	i
COc1ccc(N)c2c1C(=O)c1ccccc1C2=O	·	1	32	·	·	i	·	·
COc1ncccc1-c1cc2nc(NCCCN(C)C)n(C)c(=O)c2s1	·	·	90*	·	75*	i	-19%	63µM*
CCCCN(CC)CCCNC(=S)Nc1ccc2nc(N3CCN(C)CC3)cc(C)c2c1	-5	32	89*	18	92*	i	13%	i
c1c[nH]c(CN2CCN(Cc3ncc[nH]3)CC2)n1	·	·	?	·	56*	i	-11%	i
CSc1nc(SCC(N)=O)c2c3c(sc2n1)CN(C)CC3	1	9	59*	9	·	i	3%	·
COc1ccccc1-c1cnc2c(c1)C(=O)N([C@H](C)CO)C[C@H](C)[C@H](CN(C)Cc1cncnc1)O2	·	·	7	·	18	·	·	·
COc1cc(OC)c2c(C)cc(=O)oc2c1C(CCN1CCOCC1)c1ccc2c(c1)OCO2 (stereo not given)	35	·	4	25	11	i	·	·
O=C(NCCCN1CCCC1)c1cc2c(Cl)nc3ccccc3c2s1	4	22	?	4	63*	i	-22%	42µM*
CCOC(=O)c1cnc2c(C)cc(C)cc2c1NCCCN1CCOCC1	-6	71*	93*	4	68*	i	-22%	i
CN(C)CCNC(=O)c1cccc(-c2cnc3c(NC=O)cc(-c4ccc(F)cc4)cn23)c1	·	·	55*	·	92*	i	1%	i
N#Cc1cc(Cl)c(N2CCOCC2)cc1C#N	-2	-7	6	2	·	i	·	·
COc1ccccc1NC(=O)N1CCCCN2[C@H](CO)[C@@H](c3ccc(C#CC4CC4)cc3)[C@H]2C1	·	·	·	·	48	·	·	·
CC(C)NC(=O)N(C)C[C@H]1Oc2ccc(NS(=O)(=O)c3ccc(F)cc3)cc2CC(=O)N([C@H](C)CO)C[C@H]1C	·	·	-1	·	3	·	·	·
Cc1cccn2c(=O)c3cc(C(=O)NCCN4CCOCC4)c(=N)n(CCCN4CCOCC4)c3nc12	1	79*	92*	2	78*	·	8%	i
C[C@H]1CN([C@@H](C)CO)C(=O)c2cc(-c3cncnc3)cnc2O[C@H]1CN(C)Cc1ccc(Oc2ccccc2)cc1	·	·	4	·	-3	·	·	·
O=C(N/N=C/c1sc(N2CCOCC2)nc1-c1ccccc1)c1ccccc1Cl	17	-1	0	5	-18	·	·	·
CCCN1CCN(C(=S)Nc2ccc3nc(N4CCN(CC)CC4)cc(C)c3c2)CC1	12	50*	62*	-9	89*	i	3%	i
CC(C)n1c(NCCO)nc2ccccc21	-9	0	·	2	3	i	·	·
